Reference: ChEMBL document CHEMBL2169868, “Flavone-based novel antidiabetic and antidyslipidemic agents” (J Med Chem, 2012)
Activity calls are given as the source filed them. The calls are words filed in the database; no cut-off is given here.

What was measured:
Rattus norvegicus [1] = assay: Antihyperlipidemic activity in Triton-induced dyslipidemic Wistar rat model assessed as reduction in cholesterol level at 100 mg/kg, po; type: functional; parameters: scale not given: the % may be the effect or the level left
Procedure, shortened: (§1)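 Male Wistar rats, 8−10 weeks, about 160 g, fed normal pellet diet. Triton X-100 given at 400 mg/kg ip; compound given orally in 1% gum acacia. Retro-orbital blood taken 18 h after Triton and serum separated at 1500g for 10 min. TG and cholesterol measured by kit. Mean % change versus dyslipidemic control, 5 animals.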

Rattus norvegicus [2] = assay: Antidiabetic activity in sucrose challenged streptozotocin-induced diabetic Sprague-Dawley rat model assessed as reduction in glucose levels at 100 mg/kg, po measured after 24 hrs; type: functional
Rattus norvegicus [3] = assay: Antihyperlipidemic activity in Triton-induced dyslipidemic Wistar rat model assessed as reduction in triglyceride level at 100 mg/kg, po; type: functional; parameters: scale not given: the % may be the effect or the level left; procedure, shortened: as §1
Rattus norvegicus [4] = assay: Antidiabetic activity in sucrose challenged streptozotocin-induced diabetic Sprague-Dawley rat model assessed as reduction in glucose levels at 100 mg/kg, po measured after 5 hrs; type: functional; parameters: scale not given: the % may be the effect or the level left
Rattus norvegicus [5] = assay: Antidiabetic activity in sucrose loaded Wistar rat model assessed as reduction in glucose levels at 100 mg/kg, po; type: functional; parameters: scale not given: the % may be the effect or the level left
Rattus norvegicus [6] = assay: Antihyperlipidemic activity in Triton-induced dyslipidemic Wistar rat model assessed as reduction in phospholipid level at 100 mg/kg, po; type: functional; parameters: scale not given: the % may be the effect or the level left; procedure, shortened: as §1
Mus musculus [7] = assay: Antihyperglycemic activity in diabetic C57BL/KsJ db/db mouse model assessed as reduction in plasma insulin level in hyperglycemia at 25 mg/kg, po qd for 10 days; type: functional; parameters: scale not given: the % may be the effect or the level left
Procedure, shortened: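 db/db mice dosed orally every day for 10 days. On day 11, retro-orbital blood was drawn and plasma insulin measured. Mean % change versus vehicle-treated control, 5 mice per group; Student t test.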

Syrian golden hamster [8] = assay: Antidyslipidemic activity in high fructose and high-fat diet fed dyslipidemic Syrian golden hamster model assessed as reduction in body weight at 100 mg/kg/day for 7 days; type: functional, organism-based; details: Mesocricetus auratus
Procedure, shortened: (§2)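 Syrian golden hamsters fed high-fructose high-fat diet; oral dosing in 1% gum acacia at 10, 30, 100 mg/kg (or 25 mg/kg) for 7 days, sham control given vehicle; plasma TG, cholesterol, LDL-C, HDL-C, glycerol and NEFA (kits), lipoprotein lipase activity and body weight; % change versus HFD control, six hamsters per group.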

Mus musculus [9] = assay: Reduction in body weight in diabetic C57BL/KsJ db/db mouse model in hyperglycemia at 25 mg/kg, po qd for 10 days relative to untreated control; type: functional
Procedure, shortened: (§3)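 db/db mice (C57BL/KsJ, 12−18 weeks, 40−50 g, glucose 200−350 mg/dL), housed at 23 ± 2.0 °C on a 12 h light cycle. Oral dosing daily for 10 days. Blood glucose checked each morning through day 9. Body weight recorded daily from day 1 to day 10. Mean % change versus vehicle, 5 mice per group; Student t test.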

Syrian golden hamster [10] = assay: Antidyslipidemic activity in high fructose and high-fat diet fed dyslipidemic Syrian golden hamster model assessed as reduction in triglyceride level at 100 mg/kg/day for 7 days; type: functional, Mesocricetus auratus; parameters: scale not given: the % may be the effect or the level left; procedure, shortened: as §2
Mus musculus [11] = assay: Antidyslipidemic activity in diabetic C57BL/KsJ db/db mouse model assessed as reduction in plasma triglyceride level at 25 mg/kg, po qd for 10 days; type: functional; parameters: scale not given: the % may be the effect or the level left
Procedure, shortened: (§4)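 db/db mice (blood glucose 200−350, TG 170−250, cholesterol 170−250, HDL-C 32−40 mg/dL) dosed orally at 25 mg/kg daily for 10 days; retro-orbital blood taken on day 11 for plasma TG, cholesterol and HDL-C (and HDL-C/CHOL ratio); mean % change versus vehicle control, 5 mice per group; Student t test.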

Mus musculus [12] = assay: Antidyslipidemic activity in diabetic C57BL/KsJ db/db mouse model assessed as reduction in plasma cholesterol level at 25 mg/kg, po qd for 10 days; type: functional; parameters: scale not given: the % may be the effect or the level left; procedure, shortened: as §4
Mus musculus [13] = assay: Antidyslipidemic activity in diabetic C57BL/KsJ db/db mouse model assessed as increase in plasma HDL-cholesterol level at 25 mg/kg, po qd for 10 days; type: functional; procedure, shortened: as §4
Mus musculus [14] = assay: Antihyperglycemic activity in diabetic C57BL/KsJ db/db mouse model assessed as improvement in glucose tolerance in hyperglycemia at 25 mg/kg, po qd for 10 days; type: functional
Procedure, shortened: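 Male/female C57BL/KsJ db/db mice, 12−18 weeks, 40−50 g, selected for glucose 200−350 mg/dL. Oral dosing daily for 10 days. OGTT on day 10 after an overnight fast: compound at −30 min, then 3 g/kg oral glucose at 0 min. Glucose read at 30, 60, 90 and 120 min. AUC taken versus vehicle, 5 mice per group.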

Syrian golden hamster [15] = assay: Antidyslipidemic activity in high fructose and high-fat diet fed dyslipidemic Syrian golden hamster model assessed as reduction in cholesterol level at 100 mg/kg/day for 7 days; type: functional, Mesocricetus auratus; parameters: scale not given: the % may be the effect or the level left
Mus musculus [16] = assay: Antihyperglycemic activity in diabetic C57BL/KsJ db/db mouse model assessed as reduction in hyperglycemia at 25 mg/kg, po qd for 10 days; type: functional; parameters: scale not given: the % may be the effect or the level left; procedure, shortened: as §3
Syrian golden hamster [17] = assay: Antidyslipidemic activity in high fructose and high-fat diet fed dyslipidemic Syrian golden hamster model assessed as increase in HDL-cholesterol level at 100 mg/kg/day for 7 days; type: functional, Mesocricetus auratus
Mus musculus [18] = assay: Antidyslipidemic activity in diabetic C57BL/KsJ db/db mouse model assessed as increase in plasma HDL-C/cholesterol ratio at 25 mg/kg, po qd for 10 days; type: functional; procedure, shortened: as §4
Syrian golden hamster [19] = assay: Antidyslipidemic activity in high fructose and high-fat diet fed dyslipidemic Syrian golden hamster model assessed as reduction in LDL-cholesterol level at 100 mg/kg/day for 7 days; type: functional, Mesocricetus auratus; parameters: scale not given: the % may be the effect or the level left; procedure, shortened: as §2

SMILES | Activity (Rattus norvegicus [1]) [%] | Activity (Rattus norvegicus [2]) | Activity (Rattus norvegicus [3]) [%] | Activity (Rattus norvegicus [4]) [%] | Activity (Rattus norvegicus [5]) [%] | Activity (Rattus norvegicus [6]) [%] | Activity (Mus musculus [7]) [%] | Activity (Syrian golden hamster [8]) | Activity (Mus musculus [9]) | Activity (Syrian golden hamster [10]) [%] | Activity (Mus musculus [11]) [%] | Activity (Mus musculus [12]) [%] | Activity (Mus musculus [13]) [%] | Activity (Mus musculus [14]) [%] | Activity (Syrian golden hamster [15]) [%] | Activity (Mus musculus [16]) [%] | Activity (Syrian golden hamster [17]) [%] | Percent increase in HDL-C/cholesterol ratio vs vehicle (Mus musculus [18]) | Activity (Syrian golden hamster [19]) [%]
Cc1ccc(COc2cc(OCc3ccc(C)cc3)cc(-c3cc(=O)c4ccc(OCC(O)CN(C(C)C)C(C)C)cc4o3)c2)cc1 (stereo not drawn) | 10.1 | inactive | 12.1 | 12.2 | 15.7 | 4.67 | – | – | – | – | – | – | – | – | – | – | – | – | –
CC(C)NCC(O)COc1ccc2c(=O)cc(-c3cc(O)cc(O)c3)oc2c1 (racemic) | 32 | – | 32 | – | 29 | 28 | 22.3 | Active | inactive | 48.9 | 14.2 | 15.3 | 11.8 | 33.2 | 13.8 | 39.5 | 14.9 | 32.1 | 47.7
CC(C)(C)NCC(O)COc1ccc2c(=O)cc(-c3cc(OCc4ccccc4Cl)cc(OCc4ccccc4Cl)c3)oc2c1 (stereo not drawn) | 12.5 | inactive | 18.7 | 7.48 | 14.8 | 11.3 | – | – | – | – | – | – | – | – | – | – | – | – | –
CN(CCOc1ccc(CC2SC(=O)NC2=O)cc1)c1ccccn1 (stereo not drawn) [ROSIGLITAZONE] | – | – | – | – | – | – | 40.5 | – | -18.3% | – | 24.5 | 32.6 | 6.98 | 49.5 | – | 54.3 | – | 108.7 | –
CC(C)NCC(O)COc1ccc2c(=O)cc(-c3cc(OCc4ccccc4Cl)cc(OCc4ccccc4Cl)c3)oc2c1 (stereo not drawn) | 12.1 | inactive | 30.2 | 6.83 | 12.6 | 20.2 | – | – | – | – | – | – | – | – | – | – | – | – | –
CC(C)NC[C@@H](O)COc1ccc2c(=O)cc(-c3cc(O)cc(O)c3)oc2c1 | – | – | – | – | – | – | 9.1 | – | inactive | – | 14.1 | 11.2 | 3.59 | 22.4 | – | 28.2 | – | 16.6 | –
Cc1ccc(COc2cc(OCc3ccc(C)cc3)cc(-c3cc(=O)c4ccc(OCC(O)CNCc5ccccc5)cc4o3)c2)cc1 (stereo not drawn) | 16.5 | 17.9% | 27.2 | 26.2 | 32 | 20.8 | – | – | – | – | – | – | – | – | – | – | – | – | –
Cc1ccccc1COc1cc(OCc2ccccc2C)cc(-c2cc(=O)c3ccc(OCC(O)CNC(C)(C)C)cc3o2)c1 (stereo not drawn) | 22.3 | 17.2% | 28.2 | 23.2 | 39.1 | 12.6 | – | – | – | – | – | – | – | – | – | – | – | – | –
